Test results taken from ChEMBL document CHEMBL1759937, “Pyridinesulfonylureas and pyridinesulfonamides as selective bombesin receptor subtype-3 (BRS-3) agonists” (Bioorg Med Chem Lett, 2011).

Tests used:
[1] = molecular target: T1, Bombesin receptor subtype-3 (Homo sapiens, UniProt P32247); assay: Agonist activity at human BRS3 expressed in HEK293AEQ cells using 10 uM dy-peptide by bioluminescence assay
T1 sequence (P32247 whole entry): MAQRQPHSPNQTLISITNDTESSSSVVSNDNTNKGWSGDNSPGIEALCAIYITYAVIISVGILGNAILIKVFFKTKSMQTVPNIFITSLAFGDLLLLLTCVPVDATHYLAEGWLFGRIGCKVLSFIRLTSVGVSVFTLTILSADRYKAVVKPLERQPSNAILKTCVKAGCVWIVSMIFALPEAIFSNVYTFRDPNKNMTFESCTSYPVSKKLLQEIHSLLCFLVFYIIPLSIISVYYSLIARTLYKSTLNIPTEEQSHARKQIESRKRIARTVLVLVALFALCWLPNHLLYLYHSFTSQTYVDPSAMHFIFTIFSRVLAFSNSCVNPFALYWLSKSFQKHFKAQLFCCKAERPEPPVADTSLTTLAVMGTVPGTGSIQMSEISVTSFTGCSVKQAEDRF

[2] = molecular target: T1, Bombesin receptor subtype-3
[3] = molecular target: T2, Bombesin receptor subtype-3 (Mus musculus, UniProt O54798); assay: Agonist activity at mouse BRS3 by functional assay
T2 sequence (O54798 whole entry): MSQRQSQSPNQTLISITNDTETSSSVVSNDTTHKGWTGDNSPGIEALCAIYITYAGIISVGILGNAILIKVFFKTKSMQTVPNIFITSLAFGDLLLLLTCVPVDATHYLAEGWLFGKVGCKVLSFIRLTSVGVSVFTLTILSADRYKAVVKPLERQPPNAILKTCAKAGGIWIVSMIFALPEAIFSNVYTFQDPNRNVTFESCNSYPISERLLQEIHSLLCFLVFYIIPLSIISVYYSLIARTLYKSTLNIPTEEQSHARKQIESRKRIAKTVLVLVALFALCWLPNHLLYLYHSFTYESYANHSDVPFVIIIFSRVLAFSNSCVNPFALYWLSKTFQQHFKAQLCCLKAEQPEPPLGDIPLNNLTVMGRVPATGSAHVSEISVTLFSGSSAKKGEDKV
Outline: (§1)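 HEK293AEQ cells expressing mouse BRS-3; bioluminescence read against log molar compound concentration. EC50 taken as the inflection point of the sigmoidal curve and normalized to the EC50 of an internal standard. Values under 2 µM with standard errors are means of at least three experiments; duplicate data are reported individually.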

[4] = molecular target: T1, Bombesin receptor subtype-3; assay: Agonist activity at human BRS3 by functional assay
[5] = molecular target: T1, Bombesin receptor subtype-3; assay: Binding affinity to human BRS3
[6] = molecular target: T3, Bombesin receptor subtype-3 (Mus musculus) (UniProt O54798); assay: Agonist activity at mouse BRS3 by functional assay relative to control; outline: as §1
T3 sequence (whole entry): T2 sequence (O54798 whole entry)

[7] = molecular target: Gastrin-releasing peptide receptor (Homo sapiens) (UniProt P30550)
[8] = molecular target: Neuromedin-B receptor (Homo sapiens) (UniProt P28336)
[9] = Bioavailability in Sprague-Dawley rat at 1 mg/kg, iv or 4 mg/kg, po; format: ADME, organism-based; conditions: in vivo
Outline: (§2)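 Male Sprague–Dawley rats. Blood collected at various time points into lithium heparin tubes and centrifuged; plasma stored at -70 °C until analysis. Plasma extracted by protein precipitation and quantified by LC/MS/MS.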

[10] = Cmax in Sprague-Dawley rat at 1 mg/kg, iv or 4 mg/kg, po by LC/MS/MS; format: ADME, organism-based; conditions: in vivo; outline: as §2
[11] = Half life in Sprague-Dawley rat at 1 mg/kg, iv or 4 mg/kg, po; format: ADME, organism-based; conditions: in vivo; outline: as §2
[12] = Mean residence time in Sprague-Dawley rat at 1 mg/kg, iv or 4 mg/kg, po; format: ADME, organism-based; conditions: in vivo; outline: as §2
[13] = Volume of distribution at steady state in Sprague-Dawley rat at 1 mg/kg, iv or 4 mg/kg, po; format: ADME, organism-based; conditions: in vivo, read-out: Vdss; outline: as §2
[14] = Plasma clearance in Sprague-Dawley rat at 1 mg/kg, iv or 4 mg/kg, po; format: ADME, organism-based; outline: as §2

Chain of Gastrin-releasing peptide receptor (Homo sapiens) (P30550 whole entry, looked up): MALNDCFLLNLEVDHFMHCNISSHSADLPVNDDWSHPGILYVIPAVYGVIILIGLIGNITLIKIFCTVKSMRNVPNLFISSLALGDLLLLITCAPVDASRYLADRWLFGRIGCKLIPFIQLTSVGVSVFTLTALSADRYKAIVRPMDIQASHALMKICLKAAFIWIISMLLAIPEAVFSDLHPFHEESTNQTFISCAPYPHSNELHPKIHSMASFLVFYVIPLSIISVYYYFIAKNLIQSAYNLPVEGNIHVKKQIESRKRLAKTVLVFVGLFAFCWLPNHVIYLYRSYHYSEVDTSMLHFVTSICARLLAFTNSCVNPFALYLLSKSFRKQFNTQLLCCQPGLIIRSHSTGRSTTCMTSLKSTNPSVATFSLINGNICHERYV
Chain of Neuromedin-B receptor (Homo sapiens) (P28336 whole entry, looked up): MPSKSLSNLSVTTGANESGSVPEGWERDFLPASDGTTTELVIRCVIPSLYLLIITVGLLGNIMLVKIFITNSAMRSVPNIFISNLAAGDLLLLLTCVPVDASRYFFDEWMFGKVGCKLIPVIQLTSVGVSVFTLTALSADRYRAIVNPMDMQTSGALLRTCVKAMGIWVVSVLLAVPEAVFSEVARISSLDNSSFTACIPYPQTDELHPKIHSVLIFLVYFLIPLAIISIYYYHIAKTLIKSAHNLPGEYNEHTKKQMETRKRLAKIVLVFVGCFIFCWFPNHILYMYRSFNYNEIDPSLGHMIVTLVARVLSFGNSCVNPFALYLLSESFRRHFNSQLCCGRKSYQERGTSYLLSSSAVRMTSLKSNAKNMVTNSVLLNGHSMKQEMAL

| Structure (SMILES) | EC50 [3] [nM] | EC50 [4] [nM] | IC50 [5] [nM] | Activity [6] [%] | other results |
| --- | --- | --- | --- | --- | --- |
| CC(C)NC(=O)NS(=O)(=O)c1cnccc1NC1CC2CCC1C2 (centres undefined) |  |  |  |  | EC50 [1]: 220 nM; IC50 [2]: 600 nM |
| CC(C)(C)NC(=O)NS(=O)(=O)c1cnccc1N[C@H]1CN2CCC1CC2 | > 10000 | > 10000 | > 10000 | 0 |  |
| CC(C)(C)NC(=O)NS(=O)(=O)c1cnccc1NCc1ccccc1 | 6900 | 7500 | > 10000 | 20 |  |
| CC(C)(C)NC(=O)NS(=O)(=O)c1cnccc1NC(C)(C)c1ccccc1 | 4300 | 8100 | 3000 | 43 |  |
| CC(C)(C)NC(=O)NS(=O)(=O)c1cnccc1NN1CCCC1 | > 10000 | > 10000 | > 10000 | 5 |  |
| CC(C)(C)NC(=O)NS(=O)(=O)c1cnccc1O[C@@H]1C[C@@H]2CC[C@H]1C2 | 320 | 1600 | 880 | 77 |  |
| CC(C)(C)NC(=O)NS(=O)(=O)c1cnccc1NC1CC2CCC1C2 (centres undefined) |  |  |  |  | EC50 [7]: > 10000 nM; EC50 [8]: > 10000 nM |
| O=C(NC12CC3CC(CC(C3)C1)C2)NS(=O)(=O)c1cnccc1N[C@@H]1C[C@H]2CC[C@@H]1C2 (mixture of isomers) | 39 | 220 | 310 | 55 |  |
| CC(C)NC(=O)NS(=O)(=O)c1cnccc1N[C@@H]1C[C@H]2CC[C@@H]1C2 (racemic) | 86 | 440 | 510 | 88 |  |
| CC(C)NC(=O)NS(=O)(=O)c1cnccc1N[C@H]1C[C@H]2CC[C@@H]1C2 (racemic) | 98 | 940 | 820 | 86 |  |
| CC(C)(C)NC(=O)NS(=O)(=O)c1cnccc1NC1CCc2ccccc21 (racemic) | 1300 | 6800 | 3800 | 63 |  |
| CC(C)(C)NC(=O)NS(=O)(=O)c1cnccc1O[C@@H]1C[C@H]2CC[C@@H]1C2 (racemic) | 320 | 1200 | 990 | 92 |  |
| CC(C)(C)NC(=O)NS(=O)(=O)c1ccccc1N[C@@H]1C[C@H]2CC[C@@H]1C2 (racemic) | 340 | 6400 | 6200 | 91 |  |
| CC(C)(C)CC(=O)NS(=O)(=O)c1cnccc1N[C@@H]1C[C@H]2CC[C@@H]1C2 (racemic) | 4900 | 8300 | > 10000 | 61 |  |
| CC(C)(C)OC(=O)NS(=O)(=O)c1cnccc1N[C@@H]1C[C@H]2CC[C@@H]1C2 (racemic) | 590 | 8200 | > 10000 | 89 |  |
| CN(C(=O)NS(=O)(=O)c1cnccc1N[C@@H]1C[C@H]2CC[C@@H]1C2)C(C)(C)C (racemic) | 180 | 640 | 650 | 96 |  |
| CC(C)(C)NC(=N)NS(=O)(=O)c1cnccc1N[C@@H]1C[C@H]2CC[C@@H]1C2 (racemic) | 7000 | > 10000 | 9700 | 13 |  |
| CN(C(=O)NC(C)(C)C)S(=O)(=O)c1cnccc1N[C@@H]1C[C@H]2CC[C@@H]1C2 (racemic) | 6500 | 8300 | 6700 | 49 |  |
| CC(C)(C)c1cccc(NS(=O)(=O)c2cnccc2N[C@@H]2C[C@H]3CC[C@@H]2C3)c1 (racemic) | 160 | 2600 | 520 | 102 |  |
| CC(C)(C)c1csc(NS(=O)(=O)c2cnccc2N[C@@H]2C[C@H]3CC[C@@H]2C3)n1 (racemic) | 200 | 2100 | 2500 | 81 |  |
| CC(C)(C)c1cc(NS(=O)(=O)c2cnccc2N[C@@H]2C[C@H]3CC[C@@H]2C3)[nH]n1 (racemic) | 270 | 4000 | 250 | 113 |  |
| CC(C)c1n[nH]c(NS(=O)(=O)c2cnccc2N[C@@H]2C[C@H]3CC[C@@H]2C3)n1 (racemic) | 410 | 4000 | 770 | 72 |  |
| O=S(=O)(Nc1nnc(C2CCC2)[nH]1)c1cnccc1N[C@@H]1C[C@H]2CC[C@@H]1C2 (racemic) | 170 | 1200 | 290 |  |  |
| CC(C)(C)NC(=O)NS(=O)(=O)c1cnccc1NC1CC2CCC1C2 (racemic) |  |  |  |  | bioavailability [9]: 100%; Cmax [10]: 7 µM; half-life [11]: 288 min; MRT [12]: 39.6 min; Vd [13]: 0.57 L/kg; clearance [14]: 14 mL/min/kg |
| CCC(C)(C)NC(=O)NS(=O)(=O)c1cnccc1NC1CC2CCC1C2 (racemic) |  |  |  |  | bioavailability [9]: 41%; Cmax [10]: 2 µM; half-life [11]: 15 min; MRT [12]: 11.4 min; Vd [13]: 0.3 L/kg; clearance [14]: 26 mL/min/kg |
| O=S(=O)(Nc1nc(C2CCC2)n[nH]1)c1cnccc1N[C@@H]1C[C@H]2CC[C@@H]1C2 (racemic) |  |  |  | 84 |  |
| O=S(=O)(Nc1nc(C2CCC2)n[nH]1)c1cnccc1NC1CC2CCC1C2 (single isomer, unassigned) [listing 1 of 2 here] | 190 | 1700 | 310 |  |  |
| O=S(=O)(Nc1nc(C2CCC2)n[nH]1)c1cnccc1NC1CC2CCC1C2 (single isomer, unassigned) [listing 2 of 2 here] |  |  |  | 88 |  |
| O=S(=O)(Nc1nc(C2CCC2)n[nH]1)c1cnccc1NC1CC2CCC1C2 (single isomer, unassigned; faster eluting) [listing 1 of 2 here] | 51 | 380 | 68 |  |  |
| O=S(=O)(Nc1nc(C2CCC2)n[nH]1)c1cnccc1NC1CC2CCC1C2 (single isomer, unassigned; faster eluting) [listing 2 of 2 here] |  |  |  | 87 |  |

Second part, led by results:

| EC50 [3] [nM] | EC50 [4] [nM] | IC50 [5] [nM] | Activity [6] [%] | Structure (SMILES) | other results |
| --- | --- | --- | --- | --- | --- |
| 21 | 55 | 68 |  | CC(C)(C)NC(=O)NS(=O)(=O)c1cnccc1N[C@@H]1C[C@H]2CC[C@@H]1C2 [listing 1 of 2 here] |  |
| 110 | 720 | 630 | 93 | CC(C)(C)NC(=O)NS(=O)(=O)c1cnccc1N[C@H]1C[C@@H]2CC[C@H]1C2 |  |
| 260 | 450 | 400 | 90 | CC(C)(C)NC(=O)NS(=O)(=O)c1cnccc1NC1CCCCC1 |  |
| 90 | 1700 | 660 | 88 | CC(C)(C)NC(=O)NS(=O)(=O)c1cnccc1N[C@@H]1C[C@H]2CC[C@]1(C)C2(C)C |  |
| 33 | 450 | 300 | 82 | CC(C)(C)NC(=O)NS(=O)(=O)c1cnccc1N[C@H]1C[C@H]2CC[C@]1(C)C2(C)C |  |
|  |  |  | 100 | CC(C)(C)NC(=O)NS(=O)(=O)c1cnccc1N[C@@H]1C[C@H]2CC[C@@H]1C2 [listing 2 of 2 here] |  |
| 28 | 81 | 100 |  | CC(C)(C)NC(=O)NS(=O)(=O)c1cnccc1N[C@@H]1C[C@H]2CC[C@@H]1C2 (racemic) [listing 1 of 2 here] |  |
| 49 | 160 | 230 | 91 | CC(C)(C)NC(=O)NS(=O)(=O)c1cnccc1N[C@H]1C[C@H]2CC[C@@H]1C2 (racemic) |  |
| 13 | 51 | 75 | 108 | CCC(C)(C)NC(=O)NS(=O)(=O)c1cnccc1N[C@@H]1C[C@H]2CC[C@@H]1C2 (racemic) |  |
| 100 | 350 | 530 | 102 | CC(C)(C)CC(C)(C)NC(=O)NS(=O)(=O)c1cnccc1N[C@@H]1C[C@H]2CC[C@@H]1C2 (racemic) |  |
|  |  |  | 101 | CC(C)(C)NC(=O)NS(=O)(=O)c1cnccc1N[C@@H]1C[C@H]2CC[C@@H]1C2 (racemic) [listing 2 of 2 here] |  |
